# Bioassay records from PubChem BioAssay.
# FLuc inhib CS – inhibits firefly luciferase, flagging false hits in luciferase inhibition screens. P08659. ATPLite firefly luciferase biochemical luminescence, 10 min. inhibition, % at 10 µM. 200,000 compounds, 1.5% hits;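 active = inhibition above about 50% when tested at 10 µM, limit read from the data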
# C8 TRAIL sens – caspase-8 TRAIL sensitization. NB7+C8 cells + TRAIL, ATPlite viability luminescence. inhibition (viability loss, TRAIL sensitization), % at 10 µM. 360,000 compounds, 1% hits;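 active = compounds causing at least 50% loss of cell viability in the single-dose screen, relative to plate controls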
# PPC-1+TRAIL kill – kills PPC-1 cancer cells in the presence of TRAIL; PPC-1 cells + TRAIL, ATPLite viability luminescence; cell killing (% activity), % at 4 µM or 5 µM; 220,000 compounds, 0.41% hits; AID 1443;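 active = cell killing above 50% in the first pass at 4 µM, then a duplicate retest at 5 µM averaging 50% or more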;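 note: plate controls were cells with TRAIL plus DMSO for no effect and medium-only wells lacking cells for full effect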
# FLuc stim CS – firefly luciferase counter-screen for stimulation assays; P08659; ATPlite luciferase biochemical, luminescence, 10 min; 0 = ATP-free wells, 1 = DMSO control; activation factor at 10 µM; 200,000 tested, under 10 active;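 active = luciferase activation factor, scaled between plate controls, of at least 2 with compound at 10 µM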
#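 Assay system – cell-free luciferase reagent · Medium – PBS-based ATP solution · Dosing – test compounds dosed from 2 mM stocks in 100% DMSO · Timing – 10 min, room temperature · Technique – light output (luminescence) · Measure – luminescence gain marking luciferase activators · Controls – No-ATP low control, compound-free enzyme-plus-ATP high control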
# * hit, by the source's call; . = no result given. Rows were chosen to be rich in hits. Some 1.6% of all compounds tested hit in one or more screens of this group.
SMILES,FLuc inhib CS,C8 TRAIL sens,PPC-1+TRAIL kill,FLuc stim CS
COc1cccc(/C=N/NC(=O)c2cc3c(OC)cccc3[nH]2)c1OC,-2,-5,8,1
O=C(Nc1ccc2c(c1)OCCO2)c1cccc2nc3ccccc3nc12,0,60*,23,1
COc1ccc(-c2cc(C(=O)OCC(=O)N3CCOCC3)c3ccccc3n2)cc1,.,62*,.,.
C=Cc1ccc(Cn2c(C)c(C(=O)NCc3ccc(Cl)c(Cl)c3)sc2=O)cc1,.,54*,.,.
C/C(=N/OC(=O)c1ccc(C)cc1)c1cccs1,98*,7,1,0
CCn1cc(Cl)c(C(=O)Nc2ccc3c(c2)OCCO3)n1,74*,52*,48,0.3
CCCc1ccc(-c2ccc(F)c(N)c2)nc1,90*,69*,38,0.1
OC(c1cc(C(F)(F)F)nc2c(Cl)cc(Cl)cc12)C1CCCCN1 (configuration not stated),.,3,17,.
Cc1ccn2cc(-c3cccc(NC(=O)CCC(=O)O)c3)nc2c1,.,59*,.,.
COC(=O)c1cc(CNC(=O)c2ccccc2Cl)ccc1OC,0,-7,17,1
O=S(=O)(c1ccc(S(=O)(=O)N2CCCC2)cc1)N1CCCCCC1,-7,-12,-2,1.1
CCOc1ccc2oc(C(=O)Nc3cc(C)ccn3)c(C)c2c1,.,70*,.,.
CC1(C)N=C(N)N=C(N)N1c1cccc(CC(=O)Nc2ccccc2)c1,.,78*,.,.
O=C(NCCN1C(=O)S/C(=C\c2ccc(Cl)c([N+](=O)[O-])c2)C1=O)C1=COCCO1,.,55*,.,.
COc1ccc(-c2cc3cc(OC)c(OC)cc3cn2)cc1,.,-1,.,.
Cc1ccc(C(=O)Nc2ccc(Cl)cn2)cc1,74*,62*,36,0.3
O=C(c1cccs1)c1ccc(-c2cccs2)s1,78*,51*,25,0.2
CCn1nc(C)c(CNC(=O)c2cc(COc3ccc(F)cc3Cl)on2)c1C,.,20,39,.
CCCN1CCN(CCCNC(=O)C(CC)n2nc(C)c3sc4ccccc4c3c2=O)CC1 (configuration not stated),.,9,.,.
COc1ccc(NC(=O)Nc2ccccc2C(N)=O)cc1,84*,-2,-2,0.2
C/C(=N\OC(=O)c1ccc(C)cc1)c1sc(C)nc1C,76*,13,-16,0.2
Nc1ncnc2c1ncn2C1CCCO1 (configuration not stated),.,-18,.,.
Cn1c(-c2ccccc2)c(C(=O)CCl)c2ccccc21,-3,92*,21,1
CCCOc1ccc(C(=O)Nc2ccc(Cl)cn2)cc1,53*,32,30,0.5
O=C(O)CN1C(=O)c2cccc3c(Br)ccc1c23,.,-7,.,.
SMILES,FLuc inhib CS,C8 TRAIL sens,PPC-1+TRAIL kill,FLuc stim CS
Cc1cc2c(cc1C)NC(=O)CC(c1ccccc1)=N2,.,21,.,.
COc1ccc(CN(C)C(=O)COc2cccc(-n3cnnn3)c2)cc1OC,.,-17,.,.
Cc1ccc(N=Nc2c(C)[nH]n(C(N)=S)c2=O)cc1C,33,20,20,0.7
COc1cccc(N/C=C/C(=O)c2ccc(C)cc2)c1,.,64*,.,.
Cc1ccccc1-c1nc2sc(C)c(C)c2c(=O)o1,.,-4,.,.
O=C(O)CCCN1C(=O)/C(=C\c2ccco2)SC1=S,-2,-2,2,1
Cc1cc(=O)[nH]c(S/C=C/c2ccccc2)n1,77*,36,35,0.2
C[C@@H]1COC(=O)[C@H](NC(=O)OCC2c3ccccc3-c3ccccc32)C/C=C\C[C@@H](CC(=O)N[C@@H](CO)Cc2ccccc2)C(=O)N1,.,11,.,.
CS(=O)(=O)c1ccc2nc(NC(=O)c3cc([N+](=O)[O-])cc([N+](=O)[O-])c3)sc2c1,.,-3,.,.
Cc1ccnc(NC(=O)c2cc3ccccc3oc2=O)c1,54*,11,28,0.5
c1ccc(/N=C2\N=C(Nc3ccccn3)c3ccccc32)nc1,.,48*,.,.
Cc1ccc([N+](=O)[O-])cc1N=Nc1c(-c2ccc([N+](=O)[O-])cc2)[nH]n(C(N)=S)c1=O,4,50*,35,1
CCOC(=O)N1CCN(C(=O)C(=O)NNC(=O)COc2ccc(Cl)c(C)c2)CC1,-2,-9,2,1
Cc1cc(O)ccc1Nc1nc(-c2cccnc2)cs1,.,4,.,.
Cc1ccc(-c2cc(C(=O)N3CCN(c4ncccn4)CC3)c3ccccc3n2)cc1,62*,67*,44,0.4
CC(=O)/C(C#N)=C1\NC(=O)C(Cc2ccc(C)c(Cl)c2)S1 (configuration not stated),.,19,14,.
CNc1ccc(/C=C2\CSc3ccccc3C2=O)cc1[N+](=O)[O-],55*,23,21,0.4
CCOc1ccc2nc(C(C)O)[nH]c2c1 (configuration not stated),-3,1,-9,1
